In the array DNA melting data of Ke et al. (doi:10.1101/2024.01.08.574731):

How the values were obtained:
[1] = melting temperature; fluorescence melt of hairpins on a sequencing array, two-state fit, raised by 9.35 °C to match UV melts; conditions: sodium 0.088 M
Procedure, shortened: (§1)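 Hairpins were imaged by Cy3 fluorescence on a sequenced MiSeq flow cell with annealed Cy3 and quencher oligos, in 50 mM Na-HEPES pH 8.0, 25 mM NaCl, in 2.5 °C steps up to 60 °C. Bootstrapped two-state fits of normalised signals gave melting temperature and folding enthalpy. Four replicates were combined by inverse variance, and fitted temperatures were raised by 9.35 °C to match UV melts.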

[2] = folding enthalpy; higher = less favourable; fluorescence melt of hairpins on a sequencing array, two-state fit; conditions: sodium 0.088 M
Procedure, shortened: as §1

Row | Sequence | Tm [1] [°C] | folding enthalpy [2] [kcal/mol]
1 | GTCAGCGAAAGCTCAGAC ((((((....)))..))) | 34.5 | -15.8
2 | GATCCCAAATGGGATC ((((((....)))))) | 57.7 | -36.4
3 | GATCCTAGGAAGGATC ((((((....)))))) | 50.1 | -32.8
4 | GATGGGCCGAAAGGCATC (((..(((....)))))) | 34.8 | -9.87
5 | GCTTACGAAAGTAATAGC ((((((....)))..))) | 38.6 | -17.8
6 | GTGCCCCGAAAGGGACAC (((.(((....))).))) | 62.5 | -42.9
7 | GCGGTAGGAAACTGTCGC (((..((....))..))) | 43.8 | -30.3
8 | GATCACTCATGTGATC ((((((....)))))) | 57 | -40.5
9 | GTCTACGAAAGTACGGAC ((((((....)))..))) | 34.1 | -12.1
10 | GTAGCCCCGAAAGGGTAC (((..(((....)))))) | 39.1 | -13.1
11 | GTTTGAGAAATCAAAC ((((((....)))))) | 47 | -27.6
12 | GCGACCGCGAAAGCGCGC (((..(((....)))))) | 56.1 | -15.4
13 | CTGCGGAAACGCAG (((((....))))) | 61.8 | -31.6
14 | GATCATACCATGATC ((((((...)))))) | 48.9 | -40.3
15 | GACACAGGAAACTGTGCC (.(((((....))))).) | 45 | -14.9
16 | CGGGTCGGAAACGACCG (((.(((....)))))) | 61.7 | -11.4
17 | GCTAGAGGAAACTCTAGC (((((((....))))))) | 58.5 | -44
18 | GATCATCGGGATGATC ((((((....)))))) | 53.5 | -44
19 | GAAGTGGGAAACCACTCC (.(((((....))))).) | 38.4 | -14
20 | GTTTTTCGAAAGAATAAC (((.(((....))).))) | 34.7 | -28.1
21 | GCTTTGAAAAAAGC (((((....))))) | 47.4 | -21.3
22 | GTAAACCGAAAGGTATAC (((.(((....))).))) | 40.5 | -25.1
23 | GATCCTGTGGAGGATC ((((((....)))))) | 51.8 | -31.8
24 | GGGAACGAAAGTTACCC ((((((....))).))) | 53.8 | -30

Row | Sequence | Tm [1] [°C] | folding enthalpy [2] [kcal/mol]
25 | GCACTCGGAAACGAACGC ((..(((....)))..)) | 27.8 | -13.9
26 | GGAAAATCGAAAGATTCC (((..(((....)))))) | 29.1 | -7.3
27 | GATCATCTAGATGATC ((((((....)))))) | 52.7 | -43.8
28 | GCGTGTCCACGC ((((....)))) | 61.5 | -32.9
29 | GTTAGGGGAAACCCTAGC (.(((((....))))).) | 40.7 | -21.5
30 | GCCATCGAAAGATAGGGC ((((((....)))..))) | 44.6 | -27.4
31 | GATCGAGACGTCGATC ((((((....)))))) | 57.2 | -37.3
32 | GGGCTAGGAAACTAACCC (((.(((....))).))) | 39.2 | -31.5
33 | GATCCACCATGGATC ((((((...)))))) | 49.7 | -37.4
34 | CGTTGCGGAAACGCCACG (((.(((....))).))) | 49.5 | -29.8
35 | GATCGTATAGACGATC ((((((....)))))) | 53 | -38.1
36 | GTCCGGGCGAAAGCCGAC (((..(((....)))))) | 44.3 | -11.1
37 | CGATGGCGGAAACGCTCG (((..(((....)))))) | 38.5 | -15.8
38 | GATCGTCCGACGATC ((((((...)))))) | 53.9 | -40.9
39 | GGGGGGGGAAACCCCCTC (.(((((....))))).) | 67.8 | -12.5
40 | GACACGGGAAACCACGTC (((..((....))..))) | 34.6 | -29
41 | GAAACCCCGAAAGGGTTC (((..(((....)))))) | 35.7 | -14
42 | GGAGGCGGAAACGTCTCC ((((.((....)).)))) | 58.9 | -49.2
43 | GGGATCGAAAGATCTCCC ((((((....)))..))) | 47.2 | -14.1
44 | GGTGTTGGAAACAGCATC (.((.((....)).)).) | 46.5 | -17.7
45 | GACAACGAAAGTTGGTC ((((((....))).))) | 53.1 | -19.7
46 | CATTTGAAAAAATG (((((....))))) | 32.1 | -11.1
47 | GGGCTCGAAAGAGCTCCC ((((((....)))..))) | 50 | -10.6
48 | GCATAAGCGAAAGCTTGC (((..(((....)))))) | 46.3 | -14.7

Row | Sequence | Tm [1] [°C] | folding enthalpy [2] [kcal/mol]
49 | GCGGGGGGAAACCCCTGC ((.((((....)))).)) | 61.9 | -31.9
50 | GAGCTTGGAAACAAGCTC (((((((....))))))) | 67.8 | -35.1
51 | GCACGGCGAAAGCTGCGC ((.(.((....)).).)) | 61 | -20.8
52 | GATCCAACATGGATC ((((((...)))))) | 50.4 | -33.7
53 | GGTTTGGGAAACTGAACC ((((..(....)..)))) | 35.1 | -29.2
54 | GCTAGCGAAAGCTATAGC ((((((....)))..))) | 46.5 | -18.5
55 | GAGAGACGAAAGTCGCTC (((.(((....))).))) | 60.5 | -32.3
56 | GCGTTCGGACGC ((((....)))) | 53.5 | -25.4
57 | GGTGCAGGAAACTACACC ((((.((....)).)))) | 43.4 | -32.1
58 | GTCCCCGAAAGGGAGAC ((((((....))).))) | 53.7 | -30
59 | GTCAAAGGAAACTTTGAC (((((((....))))))) | 55.8 | -44.9
60 | GGCGGCGAAAGCCGTGCC ((((((....)))..))) | 57.7 | -10.1
61 | GCTTGGCGAAAGCCAGC (((.(((....)))))) | 59 | -14.3
62 | GCTTTCGAAAGAATGAGC ((((((....)))..))) | 31.9 | -14.8
63 | GGCGTACGAAAGTAGGCC (((.(((....))).))) | 64.1 | -36.6
64 | GATCTCGTTTGAGATC ((((((....)))))) | 55.6 | -32.9
65 | GTAGGCGAAAGCCTTAC ((((((....))).))) | 44.9 | -9.64
66 | GTGGTGAAAACCAC (((((....))))) | 58 | -27.3
67 | GAACGCCGAAAGGCTTTC (((.(((....))).))) | 44.2 | -17.9
68 | CGCTGGCGGAAACGCGCG (((..(((....)))))) | 52.5 | -19.5
69 | GATCTCCGGAGAGATC ((((((....)))))) | 52.7 | -39.4
70 | TCCTCGAAAGAGGA (((((....))))) | 52.7 | -17.6
